# Measured values reported in ChEMBL document CHEMBL1146375, “Synthetic studies on novel benzimidazolopeptides with antimicrobial, cytotoxic and anthelmintic potential” (2007).
# Residues, ends and D or L forms follow the SMILES beside them. *: point of attachment. X3 = Cc1cc2nc(-c3c(I)cc(C(=O)*)cc3I)[nH]c2cc1C
# Experiments:
# Trichophyton benhamiae [1] = assay: Antifungal activity against Trichophyton mentagrophytes MUCC 665 after 48 hrs by tube dilution method; type: functional, Arthroderma benhamiae
# In short: (§1)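 Tube dilution MIC as for bacteria (seven concentrations, 200–3.1 […]), with DMSO in place of DMF. Tubes inoculated with fungal culture and incubated 48 h at 37 °C. MIC read from presence or absence of growth.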
# [2] = Anthelmintic activity against Megascoplex konkanensis ICARBC 211 assessed as mean death time; type: functional
# In short: (§2)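 Earthworms exposed to test suspensions at 2 mg mL^-1 (0.2% w/v), made by triturating compound with Tween 80 (0.5%) and distilled water, then mechanically stirred 30 min. Mebendazole suspension prepared alike as reference. Paralysis and death times recorded; death confirmed by no movement in 50 °C water. Means from triplicate sets.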
# Eudrilus [3] = assay: Anthelmintic activity against Eudrilus sp. assessed as mean death time; type: functional
# In short: (§3)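 Earthworms exposed to test suspensions at 2 mg mL−1, prepared by triturating compound with Tween 80 (0.5%) and distilled water, stirring 30 min, then diluting to 0.2% w/v. Mebendazole suspension was made the same way. Death was confirmed by moving worms into 50 °C warm water and looking for movement. Mean death time (min) taken from triplicate sets.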
# [4] = Anthelmintic activity against Megascoplex konkanensis ICARBC 211 assessed as mean paralyzing time; type: functional; in short: as §2
# Pseudomonas aeruginosa [5] = assay: Antibacterial activity against Pseudomonas aeruginosa NCIM 2034 after 18 hrs by tube dilution method; type: functional; details: NCIM 2034, 18 h
# In short: (§4)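 Tube dilution MIC. Stock diluted in sterile broth to seven concentrations from 200 to 3.1 […]. Each tube inoculated with one loopful of test bacterium and incubated 18 h at 37 °C. MIC read from presence or absence of growth.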
# Staphylococcus aureus [6] = assay: Antibacterial activity against Staphylococcus aureus NCIM 2079 after 18 hrs by disc diffusion method; type: functional
# In short: (§5)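 Modified Kirby-Bauer disc diffusion. Plates inoculated with spore suspension (about 6 × 10⁴ spores mL^-1). Sterile 6 mm paper discs carried test samples at 10 mg mL^-1; ciprofloxacin disc as reference, DMF disc as negative control. Plates held 18 h at 37 °C. Inhibition zone diameters (mm) averaged over triplicate sets.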
# Pontoscolex corethrurus [7] = assay: Anthelmintic activity against Pontoscolex corethrurus ICARBC 408 assessed as mean paralyzing time; type: functional; in short: as §2
# Candida albicans [8] = assay: Antifungal activity against Candida albicans MUCC 29 after 48 hrs by tube dilution method; type: functional; in short: as §1
# Pontoscolex corethrurus [9] = assay: Anthelmintic activity against Pontoscolex corethrurus ICARBC 408 assessed as mean death time; type: functional; in short: as §3
# Staphylococcus aureus [10] = assay: Antibacterial activity against Staphylococcus aureus NCIM 2079 after 18 hrs by tube dilution method; type: functional; details: NCIM 2079, 18 h; in short: as §4
# Microsporum audouinii [11] = assay: Antifungal activity against Microsporum audouinii MUCC 545 after 48 hrs by disc diffusion method; type: functional
# In short: (§6)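 Agar well diffusion on plates inoculated with spore suspension in normal saline from cultures on Sabouraud's broth. Wells punched and loaded with test samples or griseofulvin at 10 mg mL^-1, with DMSO as negative control. Incubated 48 h at 37 °C.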
# Trichophyton benhamiae [12] = assay: Antifungal activity against Trichophyton mentagrophytes MUCC 665 after 48 hrs by disc diffusion method; type: functional, Arthroderma benhamiae; in short: as §6
# Eudrilus [13] = assay: Anthelmintic activity against Eudrilus sp. assessed as mean paralyzing time; type: functional; in short: as §2
# Escherichia coli [14] = assay: Antibacterial activity against Escherichia coli NCIM 2065 after 18 hrs by tube dilution method; type: functional; details: NCIM 2065, 18 h
# Candida albicans [15] = assay: Antifungal activity against Candida albicans MUCC 29 after 48 hrs by disc diffusion method; type: functional; in short: as §6
# Escherichia coli [16] = assay: Antibacterial activity against Escherichia coli NCIM 2065 after 18 hrs by disc diffusion method; type: functional; in short: as §5
# Pseudomonas aeruginosa [17] = assay: Antibacterial activity against Pseudomonas aeruginosa NCIM 2034 after 18 hrs by disc diffusion method; type: functional; in short: as §5
# Bacillus subtilis [18] = assay: Antibacterial activity against Bacillus subtilis NCIM 2063 after 18 hrs by disc diffusion method; type: functional; in short: as §5
# Aspergillus niger = assay: Antifungal activity against Aspergillus niger MUCC 177 after 48 hrs by disc diffusion method; type: functional; in short: as §6
# Microsporum audouinii [19] = assay: Antifungal activity against Microsporum audouinii MUCC 545 after 48 hrs by tube dilution method; type: functional; in short: as §1
# Bacillus subtilis [20] = assay: Antibacterial activity against Bacillus subtilis NCIM 2063 after 18 hrs by tube dilution method; type: functional; details: NCIM 2063, 18 h; in short: as §4
SMILES,MIC (Trichophyton benhamiae [1]),TIME [2],Time (Eudrilus [3]),TIME [4],MIC (Pseudomonas aeruginosa [5]),inhibition zone (IZ) (Staphylococcus aureus [6]),Time (Pontoscolex corethrurus [7]),MIC (Candida albicans [8]),Time (Pontoscolex corethrurus [9]),MIC (Staphylococcus aureus [10]),inhibition zone (IZ) (Microsporum audouinii [11]),inhibition zone (IZ) (Trichophyton benhamiae [12]),Time (Eudrilus [13]),MIC (Escherichia coli [14]),inhibition zone (IZ) (Candida albicans [15]),inhibition zone (IZ) (Escherichia coli [16]),inhibition zone (IZ) (Pseudomonas aeruginosa [17]),inhibition zone (IZ) (Bacillus subtilis [18]),inhibition zone (IZ) (Aspergillus niger),MIC (Microsporum audouinii [19]),also measured
COC(=O)CNC(=O)[C@H](CC(C)C)NC(=O)c1ccc(-c2nc3cc(C)c(C)cc3[nH]2)cc1,6 µg/mL,0.69 h,42.54 min,0.472 h,6 µg/mL,9 mm,37.17 min,6 µg/mL,49.4 min,12.5 µg/mL,10 mm,12 mm,29.73 min,12.5 µg/mL,18 mm,14 mm,20 mm,10 mm,16 mm,25 µg/mL,MIC (Bacillus subtilis [20]): 6 µg/mL
CC[C@H](C)[C@H](NC(=O)CNC(=O)c1cc(I)c(-c2nc3cc(C)c(C)cc3[nH]2)c(I)c1)C(=O)NCC(=O)N[C@H](C(=O)OC)[C@@H](C)O (X3-GIGT-OMe),25 µg/mL,1.08 h,70.54 min,0.602 h,6 µg/mL,12 mm,57.67 min,12.5 µg/mL,82.3 min,12.5 µg/mL,9 mm,9 mm,38.45 min,12.5 µg/mL,13 mm,17 mm,22 mm,15 mm,18 mm,25 µg/mL,MIC (Bacillus subtilis [20]): 6 µg/mL
COC(=O)[C@H](CCCNC(=N)N[N+](=O)[O-])NC(=O)c1cc(-c2nc3ccc([N+](=O)[O-])cc3[nH]2)ccc1O,6 µg/mL,0.426 h,28.27 min,0.27 h,6 µg/mL,10 mm,20.65 min,12.5 µg/mL,32.22 min,25 µg/mL,13 mm,15 mm,17.98 min,12.5 µg/mL,15 mm,15 mm,19 mm,13 mm,18 mm,6 µg/mL,MIC (Bacillus subtilis [20]): 6 µg/mL
COC(=O)[C@H](Cc1c[nH]c2ccccc12)NC(=O)c1cc(-c2nc3ccc([N+](=O)[O-])cc3[nH]2)ccc1O,6 µg/mL,0.374 h,23.93 min,0.218 h,12.5 µg/mL,12 mm,17.02 min,6 µg/mL,29.41 min,12.5 µg/mL,10 mm,17 mm,13.37 min,12.5 µg/mL,20 mm,16 mm,20 mm,12 mm,16 mm,12.5 µg/mL,MIC (Bacillus subtilis [20]): 6 µg/mL
COC(=O)[C@H](Cc1cnc[nH]1)NC(=O)c1cc(I)c(-c2nc3cc(C)c(C)cc3[nH]2)c(I)c1,12.5 µg/mL,0.758 h,46.3 min,0.488 h,6 µg/mL,12 mm,34.14 min,6 µg/mL,47.82 min,12.5 µg/mL,11 mm,12 mm,34.34 min,12.5 µg/mL,18 mm,18 mm,24 mm,16 mm,14 mm,25 µg/mL,MIC (Bacillus subtilis [20]): 6 µg/mL
COC(=O)[C@H](C)NC(=O)[C@@H]1CCCN1C(=O)c1cc(-c2nc3ccc([N+](=O)[O-])cc3[nH]2)ccc1O,6 µg/mL,0.587 h,35.82 min,0.438 h,6 µg/mL,9 mm,31.98 min,6 µg/mL,43.76 min,25 µg/mL,12 mm,17 mm,27.23 min,12.5 µg/mL,22 mm,18 mm,28 mm,13 mm,16 mm,6 µg/mL,MIC (Bacillus subtilis [20]): 12.5 µg/mL
O=C(O)CNC(=O)CNC(=O)c1cc(-c2nc3ccc([N+](=O)[O-])cc3[nH]2)ccc1O,6 µg/mL,0.601 h,36.7 min,0.451 h,6 µg/mL,9 mm,31.18 min,6 µg/mL,42.26 min,12.5 µg/mL,13 mm,16 mm,25.5 min,12.5 µg/mL,18 mm,16 mm,22 mm,9 mm,17 mm,6 µg/mL,MIC (Bacillus subtilis [20]): 25 µg/mL
